The source of these data is ChEMBL document CHEMBL1275571, “Impact of self-assembly properties on antibacterial activity of short acyl-lysine oligomers” (Antimicrob Agents Chemother, 2008).

In brackets after ≈: the same amount, converted by molar mass. Non-standard residues stand in square brackets, D forms with d. Residues, ends and D or L forms follow the SMILES beside them. *: point of attachment. Palmitoyl = CCCCCCCCCCCCCCCC(=O)*; 12Ado = NCCCCCCCCCCCC(=O)O

In one series the test system is Escherichia coli. Put plainly: Antimicrobial activity against Escherichia coli ATCC 35218 by microdilution method. It is filed as functional. The method, boiled down: (§1)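 Overnight LB cultures were diluted 10,000-fold and used at 2 × 105 to 4 × 10^5 CFU/ml (LB pH 7.4). They were mixed 1:1 with compound in twofold serial dilutions from 0 to 50 μΜ. Plates were incubated overnight at 37°C and read by OD620. The MIC is the concentration giving 100% inhibition. Values are from at least two independent assays run in duplicate.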

In a further series the test system is Pseudomonas aeruginosa. Nature of the series: Antimicrobial activity against Pseudomonas aeruginosa ATCC 9027 by microdilution method. It is filed as functional. The method, boiled down: as §1
The subject of a further series is Staphylococcus aureus. Put plainly: Antimicrobial activity against Staphylococcus aureus ATCC 25923 by microdilution method. It counts as functional. A digest of the protocol: as §1
For another series, the system named is Enterococcus faecalis. Nature of the series: Antimicrobial activity against Enterococcus faecalis ATCC 29212 by microdilution method. It is filed as functional. The method, boiled down: as §1
Series [1] is described as follows: Cytotoxicity against human RBC assessed as hemolysis. It counts as organism-based. Conditions: human red blood cells (RBC), read-out: LC50 (the source's name). A digest of the protocol: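 Human red blood cells at 1% hematocrit incubated 3 h at 37°C with the compound in PBS (50 mM sodium phosphate, 150 mM NaCl, pH 7.4). Value is the concentration giving 50% hemolysis (LC50, μM). Values are rounded up to the nearest half unit, as means ± standard deviations of at least four independent experiments run in duplicate.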

The test system of series [2] is Lipid bilayer. Put plainly: Apparent affinity to phospholipid membrane in cell-free system at low concentration range of 0.16 to 2.5 uM. A digest of the protocol: (§2)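 Surface plasmon resonance on a POPC-POPG (3:1) small-unilamellar-vesicle bilayer on an L1 chip. Compound was in PBS pH 7.4 at the low series (0.16, 0.31, 0.62, 1.25, 2.5 μM), duplicate injections each. Affinity constants were calculated with a two-step binding model from the average of five duplicated binding curves.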

Series [3] deals with Lipid bilayer. Nature of the series: Apparent affinity to phospholipid membrane in cell-free system at high concentration range of 3.1 to 50 uM. A digest of the protocol:
(§3)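 SPR on an L1 chip, with small unilamellar vesicles of POPC-POPG (3:1 molar ratio) as the bilayer. Compound was in PBS pH 7.4 and injected in the high series (3.1, 6.25, 12.5, 25, 50 μM), two injections per concentration. Association and dissociation curves were fitted to a two-step binding model. Constants come from five duplicated curves.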

Series [4] concerns Lipid bilayer. Nature of the series: Adhesion affinity to phospholipid membrane in cell-free system at low concentration range of 0.16 to 2.5 uM. A digest of the protocol: as §2
Series [5] deals with Lipid bilayer. Put plainly: Adhesion affinity to phospholipid membrane in cell-free system at high concentration range of 3.1 to 50 uM. The method, boiled down:
as §3

`CCCCCC/C=C\CCCCCCCC(=O)N[C@@H](CCCCN)C(=O)N[C@@H](CCCCN)C(=O)NCCCCCCCCCCCC(=O)N[C@@H](CCCCN)C(N)=O`: the MBC in the series with Escherichia coli turned out to be 12.5 µM (≈ 10.4 µg/mL); against Pseudomonas aeruginosa, 50 µM (≈ 41.8 µg/mL); against Staphylococcus aureus, 6 µM (≈ 5.01 µg/mL); against Enterococcus faecalis, 6 µM (≈ 5.01 µg/mL). Further, the results for the minimal inhibitory concentration (MIC) against Escherichia coli, against Pseudomonas aeruginosa and in the series on Staphylococcus aureus were 6 µM (≈ 5.01 µg/mL), 12.5 µM (≈ 10.4 µg/mL) and 3 µM (≈ 2.51 µg/mL), respectively. In addition, the HC50 in series [1] amounted to 8.5 µM. Also, the Kapp in the series on Lipid bilayer [2] was 1.7 ×10⁷ /M; with Lipid bilayer [3] it was 4.5 ×10⁷ /M. Also, the K with Lipid bilayer [4] came to 2.1 ×10⁶ /M; with Lipid bilayer [5] it was 1.5 ×10⁶ /M.

With `CCCCCCCCCCCCCCCC(=O)N[C@@H](CCCCN)C(=O)N[C@@H](CCCCN)C(=O)NCCCCCCCCCCCC(=O)N[C@@H](CCCCN)C(N)=O` (Palmitoyl-KK[12Ado]K-NH2), the minimum bactericidal concentration (MBC) is over 50 µM with Escherichia coli, over 50 µM against Pseudomonas aeruginosa, over 25 µM in the series with Staphylococcus aureus and over 25 µM against Enterococcus faecalis. Besides, the MIC with Escherichia coli is 25 µM (≈ 20.9 µg/mL); in the series on Pseudomonas aeruginosa, over 25 µM; against Staphylococcus aureus it was 6 µM (≈ 5.02 µg/mL). Moreover, in series [1], the HC50 was 15 µM. In addition, the Kapp in the series on Lipid bilayer [2] was 8.3 ×10⁷ /M; in the series on Lipid bilayer [3], 4.3 ×10⁴ /M. In addition, the K turned out to be 2.2 ×10⁶ /M in the series with Lipid bilayer [4] and 4.3 ×10⁵ /M in the series on Lipid bilayer [5].
